According to ChEMBL document CHEMBL3244017, “Structure--activity relationships of pyrrole amidine antiviral antibiotics. 1. Modifications of the alkylamidine side chain” (J Med Chem, 1979):
Active and inactive are the calls of the source.

Assays:
[1] = Cytotoxicity against African green monkey BSC1 cells after 24 to 72 hrs by light microscopic analysis; assay type: cell-based, BSC-1; conditions: chlorocebus aethiops
How it was run: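 BSC-1 monkey kidney cells incubated with drug at 37 °C, dissolved in 10% Me₂SO in water. Cell destruction was scored by light microscopy at 24, 48 and 72 h. Toxicity was defined as cell death within 2 days. The maximal nontoxic concentration is the nontoxic level whose twofold increase causes toxicity.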

Human alphaherpesvirus 1 [2] = assay: Antiviral activity against Herpes simplex virus 1 HF infected in African green monkey BSC1 cells assessed as inhibition of viral progeny production at 200 ug/ml after 20 to 24 hrs by plaque reduction assay relative to control; assay type: functional; conditions: Human alphaherpesvirus 1, HF, BSC-1
How it was run: (§1)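 BSC-1 monkey kidney monolayers in DMEM with 10% fetal bovine serum, infected with HSV-1 strain HF at 10 pfu/cell. Drug, in 10% Me2SO in water, added at infection at the highest noncytotoxic concentration. Cultures held 20–24 h at 37 °C, then sonicated. Progeny titred by plaque assay on BSC-1 (3 h adsorption, agar overlay, 72 h, gentian violet). Inhibition is plaque count with drug versus without.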

BSC-1 [3] = assay: Inhibition of Herpes simplex virus 1 HF DNA polymerase-mediated DNA synthesis in African green monkey BSC1 cell nucleus at 200 ug/ml after 60 mins by [3H]-TTP incorporation assay relative to control; assay type: cell-based; conditions: Human alphaherpesvirus 1
How it was run: (§2)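 Nuclei were taken from BSC-1 cells 20 h after HSV-1 infection by Dounce homogenization and low-speed spin. They were washed and incubated with drug for 60 min at 37 °C: 8 × 10⁶ nuclei, 80 mM K phosphate pH 7.4, 250 mM sucrose, 6 mM MgCl₂, 0.4 mM CaCl₂, 0.04 mM dATP/dGTP/dCTP, [³H]TTP, 1 mM ATP, PEP/pyruvate kinase, 5 mM EGTA. Read-out was TCA-precipitable radioactivity.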

BSC-1 [4] = assay: Inhibition of Herpes simplex virus 1 HF DNA polymerase-mediated DNA synthesis in African green monkey BSC1 cell nucleus at 400 ug/ml after 60 mins by [3H]-TTP incorporation assay relative to control; assay type: cell-based; conditions: Human alphaherpesvirus 1; how it was run: as §2
BSC-1 [5] = assay: Inhibition of Herpes simplex virus 1 HF DNA polymerase-mediated DNA synthesis in African green monkey BSC1 cell nucleus after 60 mins by [3H]-TTP incorporation assay relative to control; assay type: cell-based; conditions: Human alphaherpesvirus 1; how it was run: as §2
Human alphaherpesvirus 1 [6] = assay: Antiviral activity against Herpes simplex virus 1 HF infected in African green monkey BSC1 cells assessed as inhibition of viral progeny production at 25 ug/ml after 20 to 24 hrs by plaque reduction assay relative to control; assay type: functional; conditions: Human alphaherpesvirus 1, HF, BSC-1; how it was run: as §1
BSC-1 [7] = assay: Inhibition of Herpes simplex virus 1 HF DNA polymerase-mediated DNA synthesis isolated from virus-infected African green monkey BSC1 cells at 25 to 400 ug/ml by [3H]-TTP incorporation assay; assay type: cell-free; conditions: Human alphaherpesvirus 1
How it was run: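 HSV DNA polymerase came from nuclear extracts of BSC-1 cells 12 h post-infection, via 70% ammonium sulfate precipitation and sucrose gradients. Assay: 250 mM KCl, 2 mM MgCl₂, 0.05 mM dGTP/dATP/dCTP, 0.01 mM TTP plus [³H]TTP, 500 µg/mL activated calf thymus DNA, 10 mM Tris-HCl pH 8.1, 0.5 µg/mL BSA. Inhibition relative to drug-free reactions.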

Human alphaherpesvirus 1 [8] = assay: Antiviral activity against Herpes simplex virus 1 HF infected in African green monkey BSC1 cells assessed as inhibition of viral progeny production at 50 ug/ml after 20 to 24 hrs by plaque reduction assay relative to control; assay type: functional; conditions: Human alphaherpesvirus 1, HF, BSC-1; how it was run: as §1
BSC-1 [9] = assay: Inhibition of Herpes simplex virus 1 HF DNA polymerase-mediated DNA synthesis in African green monkey BSC1 cell nucleus at 25 to 300 ug/ml after 60 mins by [3H]-TTP incorporation assay relative to control; assay type: cell-based; conditions: Human alphaherpesvirus 1; how it was run: as §2

For `Cn1cc(NC(=O)c2cc(NC(=O)c3cc(NC=O)cn3C)cn2C)cc1C(=O)NCC(=N)N`, the MNTC [1] was greater than 200 µg/mL, the inhibition at 200 µg/mL (Human alphaherpesvirus 1 [2]) was 61% and the inhibition (BSC-1 [3]) was 65%. For the same compound, the inhibition (BSC-1 [4]) was “Active”.
Work on `Cn1cc(NC(=O)c2cc(NC(=O)c3cc(NC=O)cn3C)cn2C)cc1C(=O)NCCC#N` yielded an MNTC [1] greater than 200 µg/mL, an inhibition at 200 µg/mL (Human alphaherpesvirus 1 [2]) of 65.5% and an inhibition (BSC-1 [3]) of 65%. For the same compound, the inhibition (BSC-1 [4]) was “Active”.
For `Cn1cc(NC(=O)c2cc([N+](=O)[O-])cn2C)cc1C(=O)Nc1cc(C(=O)Nc2ccccc2C(=N)N)n(C)c1`, the MNTC [1] was greater than 200 µg/mL, the inhibition at 200 µg/mL (Human alphaherpesvirus 1 [2]) was 96.9% and the “inhibition of viral DNA synthesis (active/not active)” value (“inhibition … (active/not active)” below) (BSC-1 [5]) was “inactive”.
Work on `Cn1cc(NC=O)cc1C(=O)Nc1cc(C(=O)Nc2cc(C(=O)Nc3ccc(C(=N)N)cc3)n(C)c2)n(C)c1` yielded an MNTC [1] greater than 200 µg/mL, an inhibition at 200 µg/mL (Human alphaherpesvirus 1 [2]) of 76.4% and an inhibition (BSC-1 [3]) of less than 42%. The inhibition (BSC-1 [4]) was “Active”.
`Cn1cc(NC(=O)c2cc(NC(=O)c3cc(NC=O)cn3C)cn2C)cc1C(=O)NCCC(=N)N` showed an MNTC [1] of 25 µg/mL, an inhibition at 25 µg/mL (Human alphaherpesvirus 1 [6]) of 99.7% and an inhibition (BSC-1 [3]) of 95%. For the same compound, the inhibition (BSC-1 [4]) was “Active” and the inhibition (BSC-1 [7]) was “Active”.
For `Cn1cc(NC=O)cc1C(=O)Nc1cc(C(=O)Nc2cc(C(=O)Nc3ccccc3C(=N)N)n(C)c2)n(C)c1`, the MNTC [1] was greater than 200 µg/mL, the inhibition at 200 µg/mL (Human alphaherpesvirus 1 [2]) was 96.7% and the inhibition (BSC-1 [3]) was 65%. The inhibition (BSC-1 [4]) was “Active”.
With `Cn1cc(NC(=O)c2cc(NC(=O)c3cc([N+](=O)[O-])cn3C)cn2C)cc1C(=O)Nc1cccc(C(=N)N)c1` the MNTC [1] was greater than 200 µg/mL, the inhibition at 200 µg/mL (Human alphaherpesvirus 1 [2]) was 97.2% and the “inhibition … (active/not active)” value (BSC-1 [5]) was “inactive”.
In the case of `Cn1cc(NC(=O)c2cc(NC(=O)c3cc([N+](=O)[O-])cn3C)cn2C)cc1C(=O)NCC(=N)N`, the MNTC [1] is reported as 50 µg/mL, the inhibition at 50 µg/mL (Human alphaherpesvirus 1 [8]) is reported as 98.1% and the “inhibition … (active/not active)” value (BSC-1 [5]) is reported as “inactive”.
Work on `CC(CC(=N)N)NC(=O)c1cc(NC(=O)c2cc(NC(=O)c3cc(NC=O)cn3C)cn2C)cn1C` (stereo not drawn) yielded an MNTC [1] greater than 200 µg/mL, an inhibition at 200 µg/mL (Human alphaherpesvirus 1 [2]) of 48% and an inhibition (BSC-1 [3]) of 86%. The inhibition (BSC-1 [4]) was “Active”.
In the case of `Cn1cc(NC(=O)c2cc(NC(=O)c3cc([N+](=O)[O-])cn3C)cn2C)cc1C(=O)NCCC(=N)N`, the MNTC [1] is reported as greater than 200 µg/mL, the inhibition at 200 µg/mL (Human alphaherpesvirus 1 [2]) is reported as 86.5% and the “inhibition … (active/not active)” value (BSC-1 [5]) is reported as “Active”.
With `Cn1cc(NC=O)cc1C(=O)Nc1cc(C(=O)Nc2cc(C(=O)Nc3cccc(C(=N)N)c3)n(C)c2)n(C)c1` the MNTC [1] was greater than 200 µg/mL, the inhibition at 200 µg/mL (Human alphaherpesvirus 1 [2]) was 97.1% and the inhibition (BSC-1 [3]) was 65%. For the same compound, the inhibition (BSC-1 [4]) was “Active” and the inhibition (BSC-1 [7]) was “Active”.
In the case of `CC(CC(=N)N)NC(=O)c1cc(NC(=O)c2cc(NC(=O)c3cc([N+](=O)[O-])cn3C)cn2C)cn1C` (stereo not drawn), the MNTC [1] is reported as greater than 200 µg/mL, the inhibition at 200 µg/mL (Human alphaherpesvirus 1 [2]) is reported as 93.7% and the “inhibition … (active/not active)” value (BSC-1 [5]) is reported as “Active”.
In the case of `CC(CC#N)NC(=O)c1cc(NC(=O)c2cc(NC(=O)c3cc(NC=O)cn3C)cn2C)cn1C` (stereo not drawn), the MNTC [1] is reported as greater than 200 µg/mL, the inhibition at 200 µg/mL (Human alphaherpesvirus 1 [2]) is reported as 84.6% and the inhibition (BSC-1 [3]) is reported as less than 42%. For the same compound, the inhibition (BSC-1 [4]) was “Active” and the inhibition (BSC-1 [9]) was “Active”.
For `Cn1cc(NC(=O)c2cc(NC(=O)c3cc([N+](=O)[O-])cn3C)cn2C)cc1C(=O)Nc1ccc(C(=N)N)cc1`, the MNTC [1] was greater than 200 µg/mL, the inhibition at 200 µg/mL (Human alphaherpesvirus 1 [2]) was 94.8% and the “inhibition … (active/not active)” value (BSC-1 [5]) was “inactive”.
